Test results taken from ChEMBL document CHEMBL3227952, “Potential organ- or tumor-imaging agents. 18. Radioiodinated diamines and bisquaternaries” (J Med Chem, 1979).

Key:
Lung [1] = test: Drug uptake in Sprague-Dawley rat lung at 6.2 to 10.4 uCi, iv after 2 hrs by liquid scintillation counting; type: ADME, organism-based; conditions: in vivo
Lung [2] = test: Drug uptake in Sprague-Dawley rat lung at 6.2 to 10.4 uCi, iv after 0.5 hrs by liquid scintillation counting; type: ADME, organism-based; conditions: in vivo, in the assay text read “well-scintillation gamma counting” for “liquid scintillation counting”
In short: (§1)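 Three rats were killed at 0.5 h and five at 2 h by exsanguination under ether. Organs were rinsed, blotted and weighed, duplicate samples gamma-counted (87% efficiency), expressed as % administered dose/g, mean ± SEM.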

[3] = Drug uptake in Sprague-Dawley rat bone marrow at 6.2 to 10.4 uCi, iv after 2 hrs by liquid scintillation counting; type: ADME, organism-based; conditions: in vivo
In short: (§2)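 Adult male rats (200–420 g) given radioiodinated agent, 6.5–7.0 μCi/mg, in 0.10–0.15 mL of 0.1 N HCl. Dosing was by tail vein under ether. Rats were killed by exsanguination, three at 0.5 h and five at 2 h. Organs were rinsed, blotted and weighed, with duplicate samples counted for radioactivity. Results are % administered dose/g, mean ± SEM.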

Blood [4] = test: Drug uptake in Sprague-Dawley rat blood at 6.2 to 10.4 uCi, iv after 0.5 hrs by liquid scintillation counting; type: ADME, organism-based; conditions: in vivo; in short: as §2
[5] = Drug uptake in Sprague-Dawley rat diaphragm at 6.2 to 10.4 uCi, iv after 2 hrs by liquid scintillation counting; type: ADME, organism-based; conditions: in vivo; in short: as §2
Pancreas [6] = test: Drug uptake in Sprague-Dawley rat pancreas at 6.2 to 10.4 uCi, iv after 2 hrs by liquid scintillation counting; type: ADME, organism-based; conditions: in vivo
Brain [7] = test: Drug uptake in Sprague-Dawley rat brain at 6.2 to 10.4 uCi, iv after 2 hrs by liquid scintillation counting; type: ADME, organism-based; conditions: in vivo; in short: as §2
Adrenal [8] = test: Drug uptake in Sprague-Dawley rat adrenal at 6.2 to 10.4 uCi, iv after 0.5 hrs by liquid scintillation counting; type: ADME, organism-based, Adrenal gland; conditions: in vivo; in short: as §2
Testes [9] = test: Drug uptake in Sprague-Dawley rat testes at 6.2 to 10.4 uCi, iv after 2 hrs by liquid scintillation counting; type: ADME, organism-based, Testis; conditions: in vivo
[10] = Drug uptake in Sprague-Dawley rat dorsolateral prostate at 6.2 to 10.4 uCi, iv after 0.5 hrs by liquid scintillation counting; type: ADME, organism-based, Prostate gland; conditions: in vivo; in short: as §2
[11] = Drug uptake in Sprague-Dawley rat dorsolateral prostate at 6.2 to 10.4 uCi, iv after 2 hrs by liquid scintillation counting; type: ADME, organism-based, Prostate gland; conditions: in vivo; in short: as §2
Duodenum [12] = test: Drug uptake in Sprague-Dawley rat duodenum at 6.2 to 10.4 uCi, iv after 2 hrs by liquid scintillation counting; type: ADME, organism-based; conditions: in vivo; in short: as §2
Pancreas [13] = test: Drug uptake in Sprague-Dawley rat pancreas at 6.2 to 10.4 uCi, iv after 0.5 hrs by liquid scintillation counting; type: ADME, organism-based; conditions: in vivo, in the assay text read “well-scintillation gamma counting” for “liquid scintillation counting”; in short: as §1
Kidney [14] = test: Drug uptake in Sprague-Dawley rat kidney at 6.2 to 10.4 uCi, iv after 2 hrs by liquid scintillation counting; type: ADME, organism-based; conditions: in vivo, in the assay text read “well-scintillation gamma counting” for “liquid scintillation counting”; in short: as §1
[15] = Drug uptake in Sprague-Dawley rat ventral prostate at 6.2 to 10.4 uCi, iv after 0.5 hrs by liquid scintillation counting; type: ADME, organism-based, Prostate gland; conditions: in vivo
In short: (§3)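 Adult male Sprague-Dawley rats (200–420 g) with free access to food and water. Under ether anesthesia, each received 6.2–10.4 μCi (6.5–7.0 μCi/mg) of tracer in 0.10–0.15 mL of 0.1 N HCl vehicle, iv via the tail vein. Rats were killed by exsanguination at 0.5 h (3 rats) or 2 h (5 rats). Organs were rinsed, blotted and weighed; duplicate samples were counted. Results are % administered dose/g, mean ± SEM.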

Brain [16] = test: Drug uptake in Sprague-Dawley rat brain at 6.2 to 10.4 uCi, iv after 0.5 hrs by liquid scintillation counting; type: ADME, organism-based; conditions: in vivo; in short: as §2
[17] = Drug uptake in Sprague-Dawley rat diaphragm at 6.2 to 10.4 uCi, iv after 0.5 hrs by liquid scintillation counting; type: ADME, organism-based; conditions: in vivo; in short: as §2
Spleen [18] = test: Drug uptake in Sprague-Dawley rat spleen at 6.2 to 10.4 uCi, iv after 2 hrs by liquid scintillation counting; type: ADME, organism-based; conditions: in vivo
Duodenum [19] = test: Drug uptake in Sprague-Dawley rat duodenum at 6.2 to 10.4 uCi, iv after 0.5 hrs by liquid scintillation counting; type: ADME, organism-based; conditions: in vivo; in short: as §2
Blood [20] = test: Drug uptake in Sprague-Dawley rat blood at 6.2 to 10.4 uCi, iv after 2 hrs by liquid scintillation counting; type: ADME, organism-based; conditions: in vivo; in short: as §2
Heart [21] = test: Drug uptake in Sprague-Dawley rat heart at 6.2 to 10.4 uCi, iv after 0.5 hrs by liquid scintillation counting; type: ADME, organism-based; conditions: in vivo; in short: as §2
Thyroid gland [22] = test: Drug uptake in Sprague-Dawley rat thyroid at 6.2 to 10.4 uCi, iv after 2 hrs by liquid scintillation counting; type: ADME, organism-based; conditions: in vivo
Liver [23] = test: Drug uptake in Sprague-Dawley rat liver at 6.2 to 10.4 uCi, iv after 0.5 hrs by liquid scintillation counting; type: ADME, organism-based; conditions: in vivo, in the assay text read “well-scintillation gamma counting” for “liquid scintillation counting”; in short: as §1
Adrenal [24] = test: Drug uptake in Sprague-Dawley rat adrenal at 6.2 to 10.4 uCi, iv after 2 hrs by liquid scintillation counting; type: ADME, organism-based, Adrenal gland; conditions: in vivo; in short: as §2
Testes [25] = test: Drug uptake in Sprague-Dawley rat testes at 6.2 to 10.4 uCi, iv after 0.5 hrs by liquid scintillation counting; type: ADME, organism-based, Testis; conditions: in vivo
Thyroid gland [26] = test: Drug uptake in Sprague-Dawley rat thyroid at 6.2 to 10.4 uCi, iv after 0.5 hrs by liquid scintillation counting; type: ADME, organism-based; conditions: in vivo
Kidney [27] = test: Drug uptake in Sprague-Dawley rat kidney at 6.2 to 10.4 uCi, iv after 0.5 hrs by liquid scintillation counting; type: ADME, organism-based; conditions: in vivo
Pituitary gland [28] = test: Drug uptake in Sprague-Dawley rat pituitary at 6.2 to 10.4 uCi, iv after 2 hrs by liquid scintillation counting; type: ADME, organism-based; conditions: in vivo
Spleen [29] = test: Drug uptake in Sprague-Dawley rat spleen at 6.2 to 10.4 uCi, iv after 0.5 hrs by liquid scintillation counting; type: ADME, organism-based; conditions: in vivo, in the assay text read “well-scintillation gamma counting” for “liquid scintillation counting”; in short: as §1
Liver [30] = test: Drug uptake in Sprague-Dawley rat liver at 6.2 to 10.4 uCi, iv after 2 hrs by liquid scintillation counting; type: ADME, organism-based; conditions: in vivo, in the assay text read “well-scintillation gamma counting” for “liquid scintillation counting”; in short: as §1
[31] = Drug uptake in Sprague-Dawley rat bone marrow at 6.2 to 10.4 uCi, iv after 0.5 hrs by liquid scintillation counting; type: ADME, organism-based; conditions: in vivo; in short: as §2
Heart [32] = test: Drug uptake in Sprague-Dawley rat heart at 6.2 to 10.4 uCi, iv after 2 hrs by liquid scintillation counting; type: ADME, organism-based; conditions: in vivo, in the assay text read “well-scintillation gamma counting” for “liquid scintillation counting”; in short: as §2
Pituitary gland [33] = test: Drug uptake in Sprague-Dawley rat pituitary at 6.2 to 10.4 uCi, iv after 0.5 hrs by liquid scintillation counting; type: ADME, organism-based; conditions: in vivo, in the assay text read “well-scintillation gamma counting” for “liquid scintillation counting”; in short: as §1
[34] = Drug uptake in Sprague-Dawley rat ventral prostate at 6.2 to 10.4 uCi, iv after 2 hrs by liquid scintillation counting; type: ADME, organism-based, Prostate gland; conditions: in vivo; in short: as §3

SMILES: NCc1ccc(CN)c([125I])c1
- Drug uptake (Lung [1]): 2.261 % ID/g
- Drug uptake (Lung [2]): 2.384 % ID/g
- Drug uptake [3]: 0.682 % ID/g
- Drug uptake (Blood [4]): 0.073 % ID/g
- Drug uptake [5]: 0.293 % ID/g
- Drug uptake (Pancreas [6]): 0.617 % ID/g
- Drug uptake (Brain [7]): 0.088 % ID/g
- Drug uptake (Adrenal [8]): 1.732 % ID/g
- Drug uptake (Testes [9]): 0.048 % ID/g
- Drug uptake [10]: 0.32 % ID/g
- Drug uptake [11]: 0.436 % ID/g
- Drug uptake (Duodenum [12]): 0.343 % ID/g
- Drug uptake (Pancreas [13]): 0.657 % ID/g
- Drug uptake (Kidney [14]): 1.67 % ID/g
- Drug uptake [15]: 0.296 % ID/g
- Drug uptake (Brain [16]): 0.063 % ID/g
- Drug uptake [17]: 0.38 % ID/g
- Drug uptake (Spleen [18]): 0.988 % ID/g
- Drug uptake (Duodenum [19]): 0.485 % ID/g
- Drug uptake (Blood [20]): 0.041 % ID/g
- Drug uptake (Heart [21]): 0.553 % ID/g
- Drug uptake (Thyroid gland [22]): 3.476 % ID/g
- Drug uptake (Liver [23]): 1.008 % ID/g
- Drug uptake (Adrenal [24]): 1.577 % ID/g
- Drug uptake (Testes [25]): 0.036 % ID/g
- Drug uptake (Thyroid gland [26]): 2.457 % ID/g
- Drug uptake (Kidney [27]): 1.926 % ID/g
- Drug uptake (Pituitary gland [28]): 0.681 % ID/g
- Drug uptake (Spleen [29]): 0.844 % ID/g
- Drug uptake (Liver [30]): 0.949 % ID/g
- Drug uptake [31]: 0.44 % ID/g
- Drug uptake (Heart [32]): 0.44 % ID/g
- Drug uptake (Pituitary gland [33]): 0.533 % ID/g
- Drug uptake [34]: 0.293 % ID/g
